Laboratory results published in article PMC3844559 (Journal of medicinal chemistry, 2013).
No end group written: not given here. *: point of attachment. X1 = S‑(2,3-bis(palmitoyloxy)-(2R)-propyl)‑R‑cysteinyl, CCCCCCCCCCCCCCCC(=O)OC[C@H](CSC[C@H](N)C(=O)*)OC(=O)CCCCCCCCCCCCCCC

Experiments:
[1] = target: human TLR2 (Homo sapiens, UniProt O60603); assay: human TLR2-specific NF-κB reporter gene assay; type: cell-based; settings: for EC50: hTLR2-Agonistic Activity (EC50 in nM), human TLR2-specific reporter gene assay; for hTLR2-specific agonistic activity: reporter gene assays
[2] = test system: murine models of immunization; settings: cited from earlier work
[3] = test system: rabbit models; settings: cited from earlier work
[4] = test system: ex vivo human blood models; settings: cited from earlier work
[5] = aqueous solubility; type: physicochemical; settings: water
[6] = test system: patients; settings: cited from earlier work
[7] = stability of aqueous stocks / accelerated stability testing; type: physicochemical; settings: for stability of aqueous stocks: aqueous stocks on storage
[8] = test system: human PBMCs or human whole blood; assay: proinflammatory cytokine induction, 5-plex cytometric bead assays; type: cell-based; settings: 5-plex cytometric bead assays (data not shown)
[9] = test system: granulocytes and monocytes in human whole blood; assay: CD11b upregulation by flow cytometry in whole human blood; type: cell-based; settings: 1 h
Procedure, shortened: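 Heparin-anticoagulated whole blood from healthy volunteers was added to serial dilutions of test compound, with reference compounds and fRPMI negative controls, then held 1 h at 37 °C. Cells were stained with CD11b-PE/CD14-APC for 30 min at 4 °C in the dark, then lysed/fixed and washed twice in saline. 100,000 gated events were acquired. Granulocytes were gated by forward/side scatter, monocytes by CD14.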

[10] = test system: human PBMCs; assay: 41-plex chemokine/cytokine immunoassay in hPBMC; type: cell-based; settings: 12 h, 41-plex immunoassay
Procedure, shortened: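 Fresh human PBMCs were isolated on Ficoll-Hypaque gradients from venipuncture blood. Cells were plated at 10⁵ per well, stimulated 12 h with graded concentrations of test compound, with LPS as reference. Supernatants were collected by centrifugation and assayed in duplicate for 41 cytokines/chemokines by magnetic bead multiplex; intra-assay CV was 4–8%. Data are means of duplicates from a representative experiment.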

[11] = test system: rabbits; assay: safety evaluation in rabbits; type: in vivo, rabbit
Procedure, shortened: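 Rabbits (n=3 per group) received test compound 100 μg/dose, LPS 1 μg/dose (positive control) or saline vehicle. Doses were in sterile saline without excipients, 0.5 mL, as an i.v. bolus into the marginal ear vein. Blood was drawn from the contralateral ear at 0, 2 and 6 h for total/differential leukocytes, band forms, hemoglobin and MCH. Core temperature was logged by rectal thermistor probe.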

[12] = single i.v. bolus, 38 100 μg, LPS 1 μg

Chain of human TLR2 (O60603 21-784): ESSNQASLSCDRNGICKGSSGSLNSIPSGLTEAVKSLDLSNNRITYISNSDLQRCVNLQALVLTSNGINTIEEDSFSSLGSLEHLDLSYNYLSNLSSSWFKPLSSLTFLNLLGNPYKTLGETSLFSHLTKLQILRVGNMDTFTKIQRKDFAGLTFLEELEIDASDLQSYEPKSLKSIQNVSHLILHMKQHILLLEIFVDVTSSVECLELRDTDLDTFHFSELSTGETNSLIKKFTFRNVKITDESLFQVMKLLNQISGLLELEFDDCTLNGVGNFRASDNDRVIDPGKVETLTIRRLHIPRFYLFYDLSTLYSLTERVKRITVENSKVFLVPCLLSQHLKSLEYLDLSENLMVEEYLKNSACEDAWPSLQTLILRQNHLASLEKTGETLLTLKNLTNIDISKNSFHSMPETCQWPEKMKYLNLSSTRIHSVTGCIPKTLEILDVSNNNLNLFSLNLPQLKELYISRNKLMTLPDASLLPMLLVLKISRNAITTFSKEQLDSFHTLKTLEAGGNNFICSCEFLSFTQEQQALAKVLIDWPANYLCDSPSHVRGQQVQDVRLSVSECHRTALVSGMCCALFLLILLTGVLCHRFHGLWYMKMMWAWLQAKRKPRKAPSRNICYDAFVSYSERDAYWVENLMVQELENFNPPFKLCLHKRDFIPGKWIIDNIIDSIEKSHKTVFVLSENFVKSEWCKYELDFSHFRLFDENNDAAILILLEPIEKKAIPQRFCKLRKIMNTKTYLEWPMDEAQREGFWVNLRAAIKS

Compound | EC50 [1] | aqueous solubility [5] | hTLR2-specific agonistic activity [1] | also measured
CCCCCCCCCCCCCCCC(=O)OCC(CSC[C@H](N)C(=O)N[C@@H](CO)C(=O)O)OC(=O)CCCCCCCCCCCCCCC (mixture of isomers) [Compound 2, S-[2,3-bis(palmitoyloxy)-(2RS)-propyl]-R-cysteinyl-S-serine] |  |  |  | adjuvanticity [2]: potently adjuvantic; local reactogenicity and pyrogenicity [3]: devoid of; levels of proinflammatory mediators such as TNF-α, IL-1β and IL-18 ([4]; earlier findings): virtually undetectable levels; pro-inflammatory activity (TNF-α, IL-1β, IL-6, IL-8 production) ([4]; ex vivo human blood models): devoid of any detectable pro-inflammatory activity
CCCCCCCCCCCCCCCC(=O)OCCSC[C@H](NC(C)=O)C(=O)N[C@@H](COC(=O)CCC(=O)O)C(=O)OC [Compound 14, (7S,10R)-10-Acetamido-7-(methoxycarbonyl)-4,9,16-trioxo-5,15-dioxa-12-thia-8-azahentriacontan-1-oic acid] | 0.65 nM | highly water soluble | retained hTLR2-specific agonistic activity | 
CCCCCCCCCCCCCCCCn1cc(CCSC[C@H](NC(C)=O)C(=O)N[C@@H](CO)C(=O)OC)nn1 [Compound 27, (S)-Methyl 2-((R)-2-acetamido-3-((2-(1-hexadecyl-1H-1,2,3-triazol-4-yl)ethyl)thio)propanamido)-3-hydroxypropanoate] | 1020 nM |  |  | 
S-[2,3-bis(palmitoyloxy)-(2R)-propyl]-R-cysteinyl-GNNDESNISFKEK (X1-GNNDESNISFKEK) [Compound 1] |  |  |  | well tolerated dose, intra-tumoral injection ([6]; ten patients with pancreas carcinomas, 20–30 μg injected during surgery): up to 20 μg; systemic side effects, intra-tumoral injection ([6]; ten patients with pancreas carcinomas, 20–30 μg): no systemic side effects were noted; systemic side effects, application on punch biopsy skin lesions ([6]; twelve patients, 0.125–1.0 μg): other than transient and self-limited erythema, no systemic side effects were noted
CCCCCCCCCCCCCCCC(=O)OCCSC[C@H](NC(C)=O)C(=O)N[C@@H](CCCCN)C(=O)OC [Compound 10, 2-(((R)-2-Acetamido-3-(((S)-6-amino-1-methoxy-1-oxohexan-2-yl)amino)-3-oxopropyl)thio)ethyl palmitate] | 1.5 nM | highly water soluble |  | stability of aqueous stocks [7]: significant loss of activity of aqueous stocks in less than a week
CCCCCCCCCCCCCCCCOC(=O)NCCSC[C@H](NC(C)=O)C(=O)N[C@@H](CO)C(=O)NCCCN(C)C [Compound 38, Hexadecyl ((8S,11R)-11-acetamido-8-(hydroxymethyl)-2-methyl-7,10-dioxo-13-thia-2,6,9-triazapentadecan-15-yl)carbamate] | 0.25 nM |  |  | proinflammatory cytokine signatures [8]: could not detect any significant proinflammatory cytokine signatures; CD11b upregulation in monocytes ([9]; CD14+ gated): strong monocytic CD11b upregulation; CD11b upregulation in neutrophils (granulocytes) ([9]; relative to 2): upregulated CD11b very potently; chemical stability under accelerated stability testing conditions ([7]; accelerated stability testing): retained excellent chemical stability; solubility [5]: > 10000 µg/mL; chemokine induction (MCP-1, MCP-3, MDC, IL-8) [10]: prominent biphasic induction; pyrogenicity (febrile response, core temperature) [11, 12]: did not induce any such effects; total leukocyte and lymphocyte counts in peripheral blood [11, 12]: did not induce any such effects; observable adverse effects, dose-escalation study ([11]; up to 100 μg/animal, intramuscular or intravenous bolus): did not result in any observable adverse effects
CCCCCCCCCCCCCCCC(=O)NCCSC[C@H](NC(C)=O)C(=O)N[C@@H](CO)C(=O)OC [Compound 22, (S)-Methyl 2-((R)-2-acetamido-3-((2-palmitamidoethyl)thio)propanamido)-3-hydroxypropanoate] | 12.8 nM |  |  | 

Continued by falling EC50 [1], values first:

EC50 [1] | aqueous solubility [5] | Compound | hTLR2-specific agonistic activity [1] | also measured
290 nM |  | CCCCCCCCCCCCCc1cn(CCSC[C@H](NC(C)=O)C(=O)N[C@@H](CO)C(=O)OC)nn1 [Compound 24, (S)-Methyl 2-((R)-2-acetamido-3-((2-(4-tridecyl-1H-1,2,3-triazol-1-yl)ethyl)thio)propanamido)-3-hydroxypropanoate] |  | 
5.84 nM | highly water soluble | CCCCCCCCCCCCCCCC(=O)OCCSC[C@H](NC(C)=O)C(=O)N[C@@H](COS(=O)(=O)O)C(=O)OC [Compound 13, 2-(((R)-2-Acetamido-3-(((S)-1-methoxy-1-oxo-3-(sulfooxy)propan-2-yl)amino)-3-oxopropyl)thio)ethyl palmitate] | retained hTLR2-specific agonistic activity | 
1.5 nM | highly water soluble | CCCCCCCCCCCCCCCC(=O)OCCSC[C@H](NC(C)=O)C(=O)N[C@@H](COC(=O)[C@@H](N)CCCCN)C(=O)OC [Compound 12, 2-(((R)-2-Acetamido-3-(((S)-3-(((S)-2,6-diaminohexanoyl)oxy)-1-methoxy-1-oxopropan-2-yl)amino)-3-oxopropyl)thio)ethyl palmitate] | retained hTLR2-specific agonistic activity | stability of aqueous stocks [7]: found to be unstable
0.75 nM |  | CCCCCCCCCCCCCCCC(=O)OCCSC[C@H](NC(C)=O)C(=O)N[C@@H](COC(=O)c1cccnc1)C(=O)OC [Compound 15, (S)-2-((R)-2-Acetamido-3-((2-(palmitoyloxy)ethyl)thio)propanamido)-3-methoxy-3-oxopropyl nicotinate] | retained hTLR2-specific agonistic activity | 
0.065 nM |  | CCCCCCCCCCCCCCCCOC(=O)NCCSC[C@H](NC(C)=O)C(=O)N[C@@H](CO)C(=O)OC [Compound 34, (2S,5R)-Methyl 5-acetamido-2-(hydroxymethyl)-4,11-dioxo-12-oxa-7-thia-3,10-diazaoctacosan-1-oate] |  | 
